Assay results reported in ChEMBL document CHEMBL1914304 (J Med Chem, 2011).

Key:
[1] = biological target: T1, Kir2.1 (Homo sapiens, UniProt P63252); test: Inhibition of Kir2.1 at 10 uM after 5 mins by patch clamp assay
T1 sequence (P63252 whole entry): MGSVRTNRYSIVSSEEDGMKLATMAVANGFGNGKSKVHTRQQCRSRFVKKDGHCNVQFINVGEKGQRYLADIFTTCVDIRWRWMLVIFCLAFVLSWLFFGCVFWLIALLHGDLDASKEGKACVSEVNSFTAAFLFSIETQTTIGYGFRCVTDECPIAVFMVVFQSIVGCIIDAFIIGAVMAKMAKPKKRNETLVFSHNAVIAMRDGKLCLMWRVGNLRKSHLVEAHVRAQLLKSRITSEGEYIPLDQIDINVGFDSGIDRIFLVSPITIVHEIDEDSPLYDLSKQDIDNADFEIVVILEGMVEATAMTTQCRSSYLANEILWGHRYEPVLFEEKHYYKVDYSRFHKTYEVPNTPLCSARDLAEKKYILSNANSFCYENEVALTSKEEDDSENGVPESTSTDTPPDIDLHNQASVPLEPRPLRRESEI
Summary of the method: (§1)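 Cardiac ion channel panel run by a contract lab on an automated parallel patch-clamp system at room temperature. Each of 12 cardiac channels was tested with 10 µM compound for 5 min exposure, in two cells per channel (n ≥ 2). Values are reported as mean % inhibition.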

[2] = biological target: T2, Kv4.3 (Homo sapiens, UniProt Q9UK17); test: Inhibition of Kv4.3 at 10 uM after 5 mins by patch clamp assay; summary of the method: as §1
T2 sequence (Q9UK17 whole entry): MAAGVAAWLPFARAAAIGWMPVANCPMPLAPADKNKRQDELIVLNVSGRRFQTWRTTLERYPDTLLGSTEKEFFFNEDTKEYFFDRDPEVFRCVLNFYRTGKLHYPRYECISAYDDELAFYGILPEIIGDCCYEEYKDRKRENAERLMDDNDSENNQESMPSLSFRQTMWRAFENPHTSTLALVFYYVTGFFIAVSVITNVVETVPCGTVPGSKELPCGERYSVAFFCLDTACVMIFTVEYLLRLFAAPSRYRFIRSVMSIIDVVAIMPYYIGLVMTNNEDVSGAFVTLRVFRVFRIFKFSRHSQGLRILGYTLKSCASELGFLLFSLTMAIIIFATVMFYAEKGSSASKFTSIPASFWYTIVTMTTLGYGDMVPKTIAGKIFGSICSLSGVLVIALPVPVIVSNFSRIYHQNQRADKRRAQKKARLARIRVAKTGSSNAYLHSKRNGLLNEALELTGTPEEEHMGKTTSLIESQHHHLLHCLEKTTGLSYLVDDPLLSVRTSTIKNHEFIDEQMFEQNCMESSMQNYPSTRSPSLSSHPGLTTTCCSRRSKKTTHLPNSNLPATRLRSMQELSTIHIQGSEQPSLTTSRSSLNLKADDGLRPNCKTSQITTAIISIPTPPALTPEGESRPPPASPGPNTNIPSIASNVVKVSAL

CCCNCC(O)COc1ccccc1C(=O)CCc1ccccc1 (racemic) [PROPAFENONE]
inhibition at 5 min, 10 µM [1]: 0.2% | inhibition at 5 min, 10 µM [2]: 44.1%
